From ChEMBL document CHEMBL3351871, “Potent, long-acting cyclopentane-1,3-Dione thromboxane (A2)-receptor antagonists” (ACS Med Chem Lett, 2014) come the findings set out here.

One data set concerns the target T1, Thromboxane A2 receptor (Homo sapiens, UniProt P21731).
T1 sequence (P21731 whole entry): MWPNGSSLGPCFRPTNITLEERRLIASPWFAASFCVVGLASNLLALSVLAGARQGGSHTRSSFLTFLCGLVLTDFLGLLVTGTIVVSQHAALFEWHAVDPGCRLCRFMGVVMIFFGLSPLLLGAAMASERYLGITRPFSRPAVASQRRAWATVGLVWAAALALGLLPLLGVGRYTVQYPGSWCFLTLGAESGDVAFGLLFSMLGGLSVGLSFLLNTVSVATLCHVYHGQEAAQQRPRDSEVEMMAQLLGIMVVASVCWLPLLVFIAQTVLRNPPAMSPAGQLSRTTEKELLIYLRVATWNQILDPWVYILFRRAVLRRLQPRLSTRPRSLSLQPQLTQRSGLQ
As to the kind of experiment: Antagonist activity against human thromboxane A2 receptor alpha expressed in QBI-HEK293A cells assessed as reduction in I-BOP-induced inositol monophosphate production incubated for 15 to 60 mins before I-BOP addition by HTRF assay. The format is functional, cell-based, HEK293-A. A digest of the protocol:
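Stably transfected HEK-293 cells expressing human TP receptor α preincubated 15 min with a range of antagonist concentrations, then stimulated with agonist I-BOP at 0.2 nM. IP1 (metabolite of IP3) quantified after a further 1 h as the activation read-out. IC50 from concentration–response curves; mean and SD of one or more assays run in triplicate.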
On the technique in general: TR-FRET usually uses a lanthanide donor and a delayed reading to cut background.

The target in data set [1] is T2, Thromboxane A2 receptor (Homo sapiens) (UniProt P21731).
T2 sequence (whole entry): T1 sequence (P21731 whole entry)
As to the kind of experiment: Antagonist activity against human thromboxane A2 receptor alpha expressed in QBI-HEK293A cells assessed as reduction in I-BOP-induced inositol monophosphate production at 1 uM incubated for 15 to 60 mins before I-BOP addition by HTRF assay. To be noted: HEK293-A. It counts as functional, cell-based. A digest of the protocol:
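hTP-expressing HEK-293 cells exposed to 1 μM antagonist for 15 or 60 min, then 0.8 nM I-BOP added without washing. Relative IP1 levels measured. Controls received I-BOP alone or no treatment.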

The target of data set [2] is T2, Thromboxane A2 receptor (Homo sapiens). To be noted: HEK293-A, 1 uM.
Data set [3] has the same target. Put plainly: Reversible antagonist activity against human thromboxane A2 receptor alpha expressed in QBI-HEK293A cells assessed as reduction in I-BOP-induced inositol monophosphate production at 1 uM incubated for 15 to 60 mins before I-BOP addition and measured after 4 consecutive drug washout by HTRF assay. The format is functional, cell-based. The settings on record: HEK293-A. A digest of the protocol:
(§1)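 TP receptor α HEK-293 cells given 1 μM compound for 15 or 60 min, then four consecutive wash cycles, each about 50-fold dilution and separated by 15 min equilibration, before 0.8 nM I-BOP. IP1 then measured. Controls received I-BOP alone or no treatment; ANOVA with Dunnett's test against the […] at each time.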

Data set [4] has the same target. As to the kind of experiment: Irreversible antagonist activity against human thromboxane A2 receptor alpha expressed in QBI-HEK293A cells assessed as reduction in I-BOP-induced inositol monophosphate production at 1 uM at 4 degC incubated for 15 to 60 mins before I-BOP addition and measured after 6 consecutive drug washout by HTRF assay. It counts as functional, cell-based. The settings on record: HEK293-A. In a few lines:
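Six-wash washout protocol (each wash ~50-fold dilution) run at 4 °C to suppress endocytosis and receptor trafficking. Human TP receptor-expressing cells, then I-BOP stimulation and IP1 read-out.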

The target is the same in data set [5]. As to the kind of experiment: Irreversible antagonist activity against human thromboxane A2 receptor alpha expressed in QBI-HEK293A cells assessed as reduction in I-BOP-induced inositol monophosphate production at 1 uM incubated for 15 to 60 mins before I-BOP addition and measured after 6 consecutive drug washout by HTRF assay. The format is functional, cell-based. To be noted: HEK293-A. A digest of the protocol: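 Washout variant: hTP cells preincubated 15 min with compound (1 μM; 10 μM for some), then 6 consecutive wash cycles of ~50-fold dilution each before 0.8 nM I-BOP. Relative IP1 determined. Controls received I-BOP alone or no treatment; ANOVA with Dunnett's test against the +I-BOP condition.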

The subject of the next data set is Plasma. Put plainly: Stability in CD1 mouse plasma at 1 uM after 1 hr at 37 degC by UPLC-ESI-MS/MS method. The format is ADME, cell-free. A digest of the protocol:
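Free compound concentration followed during 1 h incubation in plasma.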

The target of data set [6] is T3, Prostaglandin E2 receptor EP1 subtype (Homo sapiens) (UniProt P34995).
T3 sequence (whole entry): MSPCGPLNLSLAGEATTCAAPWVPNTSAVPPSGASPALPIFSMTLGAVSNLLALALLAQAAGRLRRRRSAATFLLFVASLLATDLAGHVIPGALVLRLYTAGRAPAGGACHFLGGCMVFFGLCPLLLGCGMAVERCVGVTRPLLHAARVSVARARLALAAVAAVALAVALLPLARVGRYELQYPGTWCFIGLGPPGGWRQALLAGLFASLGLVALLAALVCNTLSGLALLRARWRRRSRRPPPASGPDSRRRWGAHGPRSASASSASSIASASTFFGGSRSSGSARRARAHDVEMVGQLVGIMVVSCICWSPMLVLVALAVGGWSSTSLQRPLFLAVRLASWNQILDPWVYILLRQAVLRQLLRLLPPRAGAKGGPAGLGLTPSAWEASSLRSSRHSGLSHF
Put plainly: Antagonist activity against human EP1 receptor expressed in QBI-HEK293A cells assessed as reduction in 17-PGE2-induced inositol monophosphate production at 1 uM incubated for 15 to 60 mins before […] addition by HTRF assay. The settings on record: HEK293-A. It counts as functional, cell-based.

The target in data set [7] is T2, Thromboxane A2 receptor (Homo sapiens). As to the kind of experiment: Irreversible antagonist activity against human thromboxane A2 receptor alpha expressed in QBI-HEK293A cells assessed as reduction in I-BOP-induced inositol monophosphate production at 1 uM incubated for 15 to 60 mins before I-BOP addition and measured after 4 consecutive drug washout by HTRF assay. The format is functional, cell-based. To be noted: HEK293-A. In a few lines:
as §1

Data set [8] in a line: Stability in presence of 10 mM glutathione in pH 7.0 aqueous buffer after 3 hrs. The format is physicochemical. The settings on record: pH 7, 3 h. In a few lines:
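Equimolar glutathione and CPD derivative, each at 10 mM, incubated in aqueous buffer at pH 7 for 3 h. Consumption of the starting dione monitored.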

Activity calls are given as the source filed them. The calls are words filed in the database; no cut-off is given here.

A word on the IC50: it is the concentration that inhibits the measured activity by half.

Consider `Cc1cccc(C)c1C1=C(OCC(C)C)CC(Cc2cccc3c2CCC(NS(=O)(=O)c2ccc(Cl)cc2)C3)C1=O` (centres undefined), for which the IC50 on Thromboxane A2 receptor was 2760 nM.
Regarding `O=C(O)Cc1cccc2c1CCC(NS(=O)(=O)c1ccc(Cl)cc1)C2` (centres undefined), the inhibition result in data set [1], in [2] and in [3] was “Active” throughout. Besides, the half-maximal inhibitory concentration (IC50) on Thromboxane A2 receptor turned out to be 10.7 nM.
`Cc1cccc(C)c1C1=C(O)CC(Cc2cccc3c2CCC(NS(=O)(=O)c2ccc(Cl)cc2)C3)C1=O` (centres undefined): the inhibition entry in data set [4], in [1], in data set [5] and in [7] was “Active” throughout. In addition, in the data set on Plasma, the Stability entry is “Stable”. In data set [6], the inhibition entry was “inactive”. Further, the IC50 at Thromboxane A2 receptor stood at 0.015 nM.
For `O=C(O)CCc1cccc(CCNS(=O)(=O)c2ccc(Cl)cc2)c1`, in [3], the inhibition entry is “Active”.
`Cc1ccc2c(c1CCC(=O)O)CC[C@@H](NS(=O)(=O)c1ccc(Cl)cc1)C2` [TERUTROBAN]: the 50% inhibitory concentration (IC50) at Thromboxane A2 receptor stood at 16.4 nM.
With `COc1ccc(C2=C(O)CC(Cc3cccc4c3CCC(NS(=O)(=O)c3ccc(Cl)cc3)C4)C2=O)cc1` (centres undefined), the inhibition entry in [1] and in data set [7] was “Active” each time. In addition, the IC50 on Thromboxane A2 receptor is 0.052 nM.
Regarding `O=C1C(c2ccccc2)=C(O)CC1Cc1cccc(CCNS(=O)(=O)c2ccc(Cl)cc2)c1` (racemic) [listing 1 of 2 here], in data set [5], the inhibition entry is “Active”.
Take `O=C1C(Cc2ccccc2)=C(O)CC1Cc1cccc2c1CCC(NS(=O)(=O)c1ccc(Cl)cc1)C2` (centres undefined): the inhibition entry in data set [5] was “Active”. Besides, the IC50 on Thromboxane A2 receptor is 29.2 nM.
With `Cc1cccc(C)c1C1C(=O)CCC1=O`, the Stability result in [8] is recorded as “Stable”.
As for `O=C1C(c2ccccc2)=C(O)CC1Cc1cccc(CCNS(=O)(=O)c2ccc(Cl)cc2)c1` (single isomer, unassigned; (+)), in data set [5], the inhibition entry was “Active”.
`O=C1C(c2ccccc2)=C(O)CC1Cc1cccc(CCNS(=O)(=O)c2ccc(Cl)cc2)c1` (racemic) [listing 2 of 2 here]: on Thromboxane A2 receptor, the half-inhibitory concentration (IC50) is 59 nM.
For `O=C1C(c2ccc(F)cc2)=C(O)CC1Cc1cccc2c1CCC(NS(=O)(=O)c1ccc(Cl)cc1)C2` (centres undefined), the inhibition entry in data set [5] is “Active”. In addition, at Thromboxane A2 receptor, the IC50 worked out at 6.5 nM.
Take `O=C1C(C2CCCCC2)=C(O)CC1Cc1cccc(CCNS(=O)(=O)c2ccc(Cl)cc2)c1` (centres undefined): the IC50 at Thromboxane A2 receptor is 892 nM. In addition, the inhibition result in [3] was “Active”.
Take `CC1=C(O)CC(Cc2cccc3c2CCC(NS(=O)(=O)c2ccc(Cl)cc2)C3)C1=O` (centres undefined): the inhibition result in [1] and in data set [3] was “Active” in each case. The IC50 on Thromboxane A2 receptor was found to be 11.2 nM.
Turning to `O=C1C(c2ccccc2)=C(O)CC1Cc1cccc2c1CCC(NS(=O)(=O)c1ccc(Cl)cc1)C2` (centres undefined), the inhibition entry in data set [5] is “Active”. The 50% inhibitory concentration (IC50) at Thromboxane A2 receptor worked out at 3.9 nM.
`Cc1cccc(C)c1C1=C(O)CC(Cc2cccc3c2CCCC3)C1=O` (centres undefined): the IC50 on Thromboxane A2 receptor was determined as 891 nM. The inhibition result in data set [3] was “Active”.
